High-throughput results deposited in PubChem BioAssay by several laboratories.
Hits are enriched below; roughly 2.3% of the tested compounds scored in any of these assays.
EWS-Fli block – EWS/Fli-driven NR0B1 reporter inhibitors, primary screen, A673 cells, NR0B1 luciferase, luminescence, MLPCN library | viability-normalised | inhibition, % at 12.6 µM | actives 0.67% (n = 350,000);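 active means mean inhibition of at least 50% after viability correction, with every replicate also passing that limit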;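 further: firefly luciferase signal divided by Alamar Blue viability fluorescence both relative to DMSO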
TROY signal inh – inhibitors of TROY-driven NF-kB signaling, primary screen, Q293 LMP1-TROYcd cells, NF-kB luciferase, uHTS | Q293 LMP1-TROYcd NF-kB luciferase reporter, 4 h | actives 0.98% (n = 360,000) | inhibition, % at 10 µM;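 active means compounds whose plate-normalised and pattern-corrected inhibition of the luciferase reporter signal at the single screening dose is 50% or more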
TWEAK Fn14 block – inhibitors of TWEAK-Fn14 signaling, primary screen, luciferase reporter cells, uHTS | TWEAK-stimulated Fn14 reporter cells, luciferase luminescence, 8 h | inhibition, % at 10 µM | actives 2% (n = 360,000) | AID 1159606, 2016; in the data active means inhibition above about 50%
LGR2 antag – inhibitors of bursicon-induced LGR2 CRE-luciferase signal, primary screen, cell-based, HEK293, CRE-luciferase reporter, bursicon stimulation; AID 720647, 2013; Drosophila bursicon receptor LGR2 (rickets); bursicon-stimulated, 4 h; inhibition, % at 9.99 µM; actives 0.35% (n = 380,000);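 active means drop in luminescence signal, shown as inhibition above about 50% in the replicate tests, limit read from the data, passing the limit was not always enough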;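 further: agonist challenge used bursicon conditioned medium at about half maximal strength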
Xi reactivation – activators of inactive X chromosome reactivation, primary screen, imaging, XiGFP fibroblasts, GFP high-content imaging, set 2; AID 743238, 2013; actives 0.055% (n = 360,000); activation, % at 7.58 µM; XiGFP mouse fibroblasts, % GFP-positive cells imaging, 3 d; cells co-treated with 5-aza-dC sensitizer; scaled so ellipticine positive control = 100%;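 active means mean normalized replicate activation at least 10% and every replicate at or above 10%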
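System: 68-5-11 XiGFP fibroblast line | Buffer or medium: DMEM containing 5-aza-dC | Compound: Single point | Times: Compounds 3 days, fix/stain 15 min at room temperature | Benchmarks: Positive control ellipticine, 6 µM final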
FN deposit inh – inhibitors of fibronectin matrix deposition, primary screen, AH1F cells, Alexa488-fibronectin fluorescence, plate reader; AH1F fibroblasts, overnight; actives 0.086% (n = 350,000); inhibition, % at 12.6 µM;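 active means mean inhibition across replicates of 30% or more, regardless of how many single replicates reach that level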
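Schedule: 1 h cell adhesion before compound, then overnight fibronectin incubation; test system: AH1F fibroblast monolayer depositing Alexa488-labelled fibronectin into matrix; quantity: 10000 AH1F cells per well; probe or stimulus: fluorescent fibronectin at 24 nM final; signal: fluorescence, ex 485 nm, em 525 nm; evaluation: percent inhibition as loss of matrix-bound fibronectin fluorescence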
DNA binder FP – DNA binders by acridine orange displacement, dose response, counter-screen for EWS/Fli inhibitor project, biochemical, fluorescence polarization, cherry-pick; shares compounds with EWS-Fli block; salmon sperm DNA acridine orange fluorescence polarization; AC35, µM (highest dose often 68 µM); actives 2% (n = 640); AID 720586, 2013;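 active means fitted curve reaches a 35% signal fall AC35 below twice the sample's top valid tested dose, actives reach about 48 µM in these data; inactive means the rest, including activity in the rising direction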;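 further: lower polarization ratio signals compound binding to DNA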
Numbers stand for hits; – = inactive; · = not tested or not shown.

SMILES | EWS-Fli block | TROY signal inh | TWEAK Fn14 block | LGR2 antag | Xi reactivation | FN deposit inh | DNA binder FP
O=C(C[C@@H]1C[C@H]2c3cc(NC(=O)CC4CC4)ccc3O[C@H]2[C@H](CO)O1)NCc1ccccc1F | 56 | · | · | – | – | – | –
CCOC(=O)Nc1oc2ccccc2c(=O)c1C | · | – | – | · | · | – | ·
C[C@H](CO)N1C[C@H](C)[C@@H](CN(C)S(C)(=O)=O)OCCCC[C@H](C)Oc2ccc(NC(=O)Nc3ccc(F)cc3)cc2C1=O | – | · | · | – | – | · | ·
N#C[C@H]1N[C@H](CO)[C@H]1c1ccc(C#Cc2ccc(F)cc2)cc1 | 53 | · | · | – | – | – | –
CCOC(=O)CSc1nc(C)cc(C)c1C#N | · | – | – | · | · | · | ·
N#C[C@H]1[C@H](c2ccc(-c3ccccc3F)cc2)[C@@H](CO)N1C(=O)c1ccccn1 | 57 | · | · | – | – | – | –
CCCNC(=O)N1[C@H](C#N)[C@H](c2ccc(C#Cc3cccc(F)c3)cc2)[C@H]1CO | 61 | · | · | – | – | – | –
CC(=O)Oc1ccc(CC(C(=O)O)N2C(=O)c3ccccc3C2=O)cc1 (stereo unspecified) | – | – | – | – | – | – | ·
CN(C)C(=O)c1cc(Cl)ccc1Sc1cc(Cl)ccc1Cl | · | – | – | · | · | · | ·
CCCCCCCCCCCCCCCCCCNc1ccn(C2OC(COP(=O)(O)OCC3OC(n4cc(F)c(=O)[nH]c4=O)CC3O)C(O)C2O)c(=O)n1 (stereo unspecified) | 61 | – | – | · | – | – | –
CCCCNc1cc(NC(C)=O)cc2cc(OC)c(OC)cc12 | · | – | – | · | · | · | ·
Cn1c(/C=N/Nc2nc3ccccc3[nH]2)nc2ccccc21 | – | – | – | – | – | – | ·
Cc1ccsc1/C=N/Nc1cccc(C(=O)O)c1 | 66 | – | – | 88 | – | – | –
C[C@@H]1CCCCO[C@@H](CN(C)Cc2ccccc2)[C@H](C)CN([C@@H](C)CO)C(=O)c2cc(N(C)C)ccc2O1 | – | · | · | – | – | · | ·
CC(O)[C@H]1CN=C(N)N1CCc1cc(C(F)(F)F)cc(C(F)(F)F)c1 (stereo partly specified) | – | – | – | – | – | – | ·
CN1C(=O)c2cc(NC(=O)c3cccs3)ccc2OC[C@H]2O[C@@H](CC(=O)N3CCCCC3)CC[C@H]21 | – | · | · | – | – | – | ·
COc1ccc(CCCNC(=O)C2Cc3c(-c4ccc5c(c4)OCO5)ccnc3O2)cc1 (stereo unspecified) | 53 | – | – | – | – | – | –
Cc1ccsc1/C=N/Nc1ccc(C(=O)O)cc1 | 71 | – | 99 | 69 | – | – | –
O=C1CCCC2=C1C(c1ccccn1)Nc1ccc(C(=O)c3ccccc3)cc1N2 (stereo unspecified) | 80 | – | – | – | – | · | –
Cc1cc(C(=O)Nc2cccc3c2O[C@@H](CN(C)C(=O)NC(C)C)[C@@H](C)CN([C@H](C)CO)C3=O)n(C)n1 | – | · | · | – | – | – | ·
C[C@H]1CN([C@@H](C)CO)S(=O)(=O)c2ccc(C#CC(C)(C)O)cc2O[C@@H]1CN(C)Cc1ccc(-c2ccccc2)cc1 | 68 | · | · | 54 | – | – | –
Cc1sc2nc(CN3CCC(C)CC3)nc(Cl)c2c1C | 73 | · | · | · | – | – | –
O=C1c2ccccc2C(=O)N1CCCCNc1ccccc1 | 57 | – | – | – | – | – | –
C[C@H](CO)N1C[C@H](C)[C@H](CN(C)S(=O)(=O)c2ccc(F)cc2)Oc2ccc(NC(=O)Nc3cccc4ccccc34)cc2C1=O | – | · | · | – | – | · | ·
